For 98 molecules, cytotoxicity results are on record in ChEMBL document CHEMBL4513216, “Probing the Open Global Health Chemical Diversity Library for Multistage-Active Starting Points for Next-Generation Antimalarials” (ACS Infect Dis, 2020).

Each structure is given as a SMILES string.

A short description of this data set: Toxicity liver stage against HepG2, at 10uM. It counts as cell-based. Set-up: test concentration 10 uM, cell line HepG2-A16-CD81EGFP. As to conditions: human, HepG2-A16-CD81EGFP cells; read-out: INHIBITION
The essentials:
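Uninfected HepG2-A16-CD81EGFP cells, 3 × 10^3 per well, 1536-well, plated on prespotted compound at 10 μM final, parasite-free screening media added to match infected plates; puromycin 10 μM positive, DMSO 0.5% negative; run in parallel with 48 h PbLuc assay at 37 °C, 5% CO2; viability by CellTiter-Glo luminescence, normalized to controls.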
For the molecule `O=C(Nc1cnn(CC(F)F)c1)c1cccc(-n2cnnn2)c1`, the cytotoxicity at 10 µM turned out to be 6.01%. Regarding `Cc1cc2c(=O)n(CCSc3cnn[nH]3)cnc2s1`, the cytotoxicity at 10 µM is 10.1%. As to `CCCc1noc(C(C)S(=O)(=O)Cc2nc(C3CC3)no2)n1` (stereo not drawn), the cytotoxicity at 10 µM is -9.02%. As for `O=C(c1c(F)cccc1Br)N1CCCOCC1`, the cytotoxicity at 10 µM was determined as 6.69%.

As for `Cc1nc(CN2C[C@@H]3CCCO[C@@H]3[C@H](N(C)C(C)C)C2)cs1`, the cytotoxicity at 10 µM came to 6.86%. On to `O=C(NCc1nc(C2CC2)no1)N1CCOC(c2cccc(F)c2)C1` (stereo not drawn), for which the cytotoxicity at 10 µM is -44.6%. `O=C1CCCC2=Nc3nonc3NC(c3ccc(F)cc3F)C12` (stereo not drawn): the cytotoxicity at 10 µM was 2.43%. Next, `COc1cccc(C(O)C(=O)N(C)CCc2ccccn2)c1` (stereo not drawn): 0.413%. Next, `Fc1cnc(N2CCCn3cnc(COc4cccnc4)c3C2)nc1`: 1.42%; `CSC1(CNC(=O)N(C)Cc2ccc(C)s2)CCOCC1`: -46.5%. As for `CS(=O)(=O)N[C@H]1CN(CCOCc2ccccc2)C[C@@H]1C1CC1`, the cytotoxicity at 10 µM was -1.1%. Consider `COc1cccc(NC(=O)NC2(c3noc(CN(C)C)n3)CCCC2)c1`, for which the cytotoxicity at 10 µM amounted to 2.6%. As to `Cc1ccc2oc(C(=O)N3CCCC(n4ccnc4C)C3)cc2n1` (stereo not drawn), the cytotoxicity at 10 µM was -3.37%. On to `Cc1n[nH]c(C)c1C1COCCN1c1ncnc2sccc12` (stereo not drawn), for which the cytotoxicity at 10 µM is 23.1%. With `C=C(C)CN1C(=O)CC(Cc2ccc(F)cc2)C1=O` (stereo not drawn), the cytotoxicity at 10 µM is 1.62%. As for `Cn1ccc(N2CCCC(NC(=O)c3ccc(Cl)o3)C2=O)n1` (stereo not drawn), the cytotoxicity at 10 µM was -2.51%. For the molecule `COc1cc(C)sc1C(=O)NCCC(=O)N(C)c1ccccc1`, the cytotoxicity at 10 µM is -1.41%.

For the molecule `CC1CCCN(Cc2ccc(C(N)=O)cc2)C1` (stereo not drawn), the cytotoxicity at 10 µM was -10.4%. In the case of `CCN1Cc2cc3c(cc2NCCC1=O)OCO3`, the cytotoxicity at 10 µM is -7.44%. On to `Cc1cc(NC(=O)N(C)CCN2CCN(c3ccccc3)CC2)on1`, for which the cytotoxicity at 10 µM amounted to 4.79%. For the molecule `CNS(=O)(=O)CC(=O)NCc1cc2c(s1)CCCCC2`, the cytotoxicity at 10 µM came to 2.42%. Take `O=C(NCc1cc(F)ccc1F)Nc1ccn(CC(F)F)n1`: the cytotoxicity at 10 µM is -3.06%.

Take `CC(C)(C)C(=O)N1CCCN(c2ncnc3nc(N)ccc23)CC1`: the cytotoxicity at 10 µM was determined as 3.39%. For the molecule `Cc1cnn(CCNCC(=O)NCC2(c3ccccc3)CCC2)c1`, the cytotoxicity at 10 µM stood at 5.87%. Turning to `CC(C)N1CC(C(=O)NCc2ccnc(-n3cccn3)c2)CC1=O` (stereo not drawn), the cytotoxicity at 10 µM was -2.5%. Regarding `Cc1ccc(-c2ccc(C(=O)NCC(N)=O)c(F)c2)cc1`, the cytotoxicity at 10 µM is -0.758%. As to `CCc1nc(C)c(CN2CCCC(c3nn(C)c(=O)n3CC)C2)[nH]1` (stereo not drawn), the cytotoxicity at 10 µM is -7.77%. In the case of `CO[C@@H]1CCN(c2ncccn2)[C@H]1Cc1ccccc1` it was -0.651%. With `Cc1cnc(N(C)CCCc2cnn(C)c2)nc1N(C)C`, the cytotoxicity at 10 µM turned out to be 2.03%.

Regarding `O=C(O)c1cc(S(=O)(=O)Nc2ccc(F)cc2F)cc2c1OCCO2`, the cytotoxicity at 10 µM was -1.2%. Consider `COCc1cc(N(CC(F)F)C2CC2)n2ncnc2n1`, for which the cytotoxicity at 10 µM was -3.94%.

On to `Cc1n[nH]c2c1C(c1ccc(Br)cc1)SCC(=O)N2` (stereo not drawn), for which the cytotoxicity at 10 µM turned out to be 6.5%.

Take `O=C(O)[C@@H]1CN(CC(=O)N2CCCCCC2)C[C@H]1c1ccc(F)cc1`: the cytotoxicity at 10 µM was -3.24%. Next, `NCCc1cn(Cc2ccccn2)c2ccccc12`: 3.71%; `CC(=O)c1cn(CCC(=O)N[C@@H](CC(C)C)C(=O)O)c2ccccc12`: 2.1%; `Cc1nc2c(s1)C(N(C)C(=O)NCCCC(C)(C)CO)CCC2` (stereo not drawn): -3.43%.

As for `CCOC(=O)C1CCCCN1Cc1c[nH]nc1-c1ccc(F)cc1F` (stereo not drawn), the cytotoxicity at 10 µM was -0.545%. In the case of `Cn1cc(NC(=O)N2CCC2c2ccccc2)ccc1=O` (stereo not drawn) it was -9.57%; in that of `OCCOc1cc(F)ccc1NCc1ccc(F)c(F)c1`, -6.38%.

`COc1ccccc1-c1ncc(CN2CCCC[C@H](N(C)C)C2)s1`: the cytotoxicity at 10 µM was -5.23%. In the case of `CN(C)[C@@H]1C[C@@H](CO)N(C(=O)Nc2ccc(SC(F)(F)F)cc2)C1` it was -0.187%; in that of `CCS(=O)(=O)N1CCC2(CC(=O)N(c3cncnc3)C2)C1` (stereo not drawn), -0.298%.

Take `O=C(NCC(=O)N1CCCCC1)c1sccc1C1CC1`: the cytotoxicity at 10 µM is -136%. In the case of `COCCOCCC(=O)Nc1c(-c2ccc(F)cc2)ncn1C`, the cytotoxicity at 10 µM is -3.31%.

Consider `COc1cc(-c2nc(CN(CCO)CCO)c(C)o2)ccc1F`, for which the cytotoxicity at 10 µM was -10.2%. For the molecule `c1ccc(COC[C@H]2CC[C@H]3[C@H](CCN3Cc3cccnc3)O2)nc1`, the cytotoxicity at 10 µM was -80.2%.

On to `CN1CCCC(N(C)S(=O)(=O)c2cccc3ncccc23)C1` (stereo not drawn), for which the cytotoxicity at 10 µM was -6.46%.

For the molecule `O=C(NC1CC1)[C@H]1C[C@@H]2CCN(CCc3ccccc3)C[C@H]2O1`, the cytotoxicity at 10 µM was 6.46%. For `CN(CCCOc1ccccc1)S(=O)(=O)N1CCOCC1`, the cytotoxicity at 10 µM is 4.38%. Regarding `CN(Cc1cccnc1)[C@@H]1CN(C(=O)c2ccoc2)[C@@H]2CCCO[C@H]12`, the cytotoxicity at 10 µM was -1.81%. For the molecule `Cc1nc2cc(NCc3cnn(C)c3)ccc2n1C`, the cytotoxicity at 10 µM was 13.1%. In the case of `Cc1cccnc1CN1CCN(c2noc(-c3ccccc3)n2)CC1`, the cytotoxicity at 10 µM came to 8.09%. As to `CN1CCCc2cc(NC(=O)N3CCOC(C(N)=O)C3)ccc21` (stereo not drawn), the cytotoxicity at 10 µM worked out at 0.602%. Take `COC(=O)NCC(=O)N1CCC(Oc2cccc(C)c2)CC1`: the cytotoxicity at 10 µM was -0.555%. For `NC(=O)c1cccc(OCC(=O)N2CCCC(n3ccnc3)C2)c1` (stereo not drawn), the cytotoxicity at 10 µM was -9.37%. As to `COCCCN(C)Cc1nc2c(cnn2C)c(=O)[nH]1`, the cytotoxicity at 10 µM is -4.2%. Consider `CCCc1nnc(N2CCN(c3ccccc3F)CC2)o1`, for which the cytotoxicity at 10 µM is 5.85%.

With `CN1C(=O)COc2ccc(C(=O)Cn3cnc4ccccc4c3=O)cc21`, the cytotoxicity at 10 µM is -0.894%. Take `Cc1ccsc1C(=O)N1CCC(O)(CN2CCc3ccccc3C2)C1` (stereo not drawn): the cytotoxicity at 10 µM was determined as 0.803%. For `COc1cccc(CN2CCC3(CC2)CCN(c2ncc(C)cn2)C3)c1`, the cytotoxicity at 10 µM is -3.55%. Turning to `CC(Cn1cccn1)NC(=O)N(C)Cc1ccc(Cl)s1` (stereo not drawn), the cytotoxicity at 10 µM was -11.9%. Consider `COc1ccc(CNc2ncnc3c2NC(=O)CN3)cc1`, for which the cytotoxicity at 10 µM came to 11.8%. Next, `O=C(CC1=CSC2=NCCCN12)N1CCCCC1c1cccc(F)c1` (stereo not drawn): -160%; `CCN(C1CCN(Cc2ncc(C(C)(C)C)o2)CC1)S(C)(=O)=O`: -4.15%; `CC1(C)Cc2nc(C(C)(C)C)ncc2C(NC(=O)C2(N)CC2)C1` (stereo not drawn): -2.49%. Next, `CC(=O)N1CCC2(CCCN(C(=O)CCN3CCCCC3)C2)C1` (stereo not drawn): 0.906%; `Cc1csc(NC(=O)CN2CCC(c3ccnn3CCO)CC2)n1`: 5.03%. In the case of `CN1CCN(C(=O)CCc2cc(Br)cs2)CC1`, the cytotoxicity at 10 µM is -5.35%.

Regarding `Cc1nc(NCC2CC2)nc2c1COCC21CCNC1` (stereo not drawn), the cytotoxicity at 10 µM was -72.8%.

`CCN(Cc1noc(CC(C)C)n1)Cc1ncccc1C(=O)O`: the cytotoxicity at 10 µM is -37.2%. `CCN1CCC2(CC1)CN(CCO)c1ccccc12`: the cytotoxicity at 10 µM was -0.173%.

`CCOc1ncccc1C(=O)N1CCN(C)C2(CCN(C)CC2)C1`: the cytotoxicity at 10 µM is -0.351%. Take `COCCc1noc(CN2CCCc3cccc(OC)c32)n1`: the cytotoxicity at 10 µM is 5.52%.

Consider `Cc1nnc(CNCC2(O)CCCN(Cc3ccc(F)c(F)c3)C2=O)[nH]1` (stereo not drawn), for which the cytotoxicity at 10 µM is -6.79%.

Take `COc1ccccc1CN1C[C@@H]2COC[C@]2(COc2cccnc2)C1`: the cytotoxicity at 10 µM was 6.24%. Next, `CCc1cnc(N)nc1NCCCn1nc(C)nc1C`: -1.37%; `c1cncc(O[C@H]2COCCN(Cc3c[nH]c4ccccc34)C2)c1`: 0.208%; `O=C(CCn1cncn1)N1CC[C@@H](c2ccc3ccccc3c2)[C@H](O)C1`: -5.16%. On to `CC(NC(=O)Cc1cccs1)c1nnc2n1CCCCC2` (stereo not drawn), for which the cytotoxicity at 10 µM was -15.5%. As to `COCC(=O)N1CC[C@@H](N2CCN(C)CC2)[C@@H]1Cc1ccccc1`, the cytotoxicity at 10 µM is -66.1%.

With `CCNC(=O)c1ccc(NC2CCOC3(CCCCC3)C2)nn1` (stereo not drawn), the cytotoxicity at 10 µM was -3%. Regarding `CCCc1cc(C(=O)N[C@H](C)[C@@H](O)c2ccc(O)cc2)n(C)n1`, the cytotoxicity at 10 µM is 1.48%.

Take `Cc1cccc(N2CCN(C(=O)CN3CCN(CCO)CC3)CC2)c1`: the cytotoxicity at 10 µM is -15.5%. As for `CCCn1nc(C(=O)NC2(c3ccc(Cl)cc3)CCCC2)ccc1=O`, the cytotoxicity at 10 µM was 9.46%. In the case of `Cc1nn(C)c(C)c1NC(=O)CNc1cc(C(F)(F)F)ccc1F` it was 13.4%; in that of `CC(=O)N1Cc2cnc(C(C)(C)C)nc2C1`, -122%.

With `Cc1cc(OC(F)F)c(C(=O)N2CC[C@H](O)C2)s1`, the cytotoxicity at 10 µM was found to be 9.67%.

Turning to `O=c1[nH]c2cn(-c3ccc(Br)cc3)c(=O)n2[nH]1`, the cytotoxicity at 10 µM is -5.51%. On to `Cc1ccc(CN2C(=O)OCC2CO)c2ccccc12` (stereo not drawn), for which the cytotoxicity at 10 µM is -5.21%. `Cn1nc(C2CN(C(=O)c3cccnc3)C2)c2nccnc21`: the cytotoxicity at 10 µM was -21.7%. With `Cc1nc(C)n(CC(C)C(=O)N2CCC(CN3CCOCC3)CC2)n1` (stereo not drawn), the cytotoxicity at 10 µM worked out at 0.635%. Next, `CS(=O)(=O)CCSC1CCN(c2ccccc2F)C1=O` (stereo not drawn): -7.68%; `CC(=O)NCC(=O)NCC1(O)CCN(c2cnccn2)C1` (stereo not drawn): 7.89%; `CC(NC(N)=O)C(=O)NCc1cc(Br)ccc1F` (stereo not drawn): -3.02%.

Consider `Cc1ccc2cc(CN(C)Cc3ccncn3)c(=O)[nH]c2c1`, for which the cytotoxicity at 10 µM is 10.3%. In the case of `N#Cc1ccccc1CN(CCO)Cc1ccsc1` it was 18.4%; in that of `CCOCCN1CCN(c2ccc(C#N)cn2)CC1`, -4.21%. Regarding `Cc1nc(CN2CC3(CCN(c4ncccn4)C3)CC2=O)cs1` (stereo not drawn), the cytotoxicity at 10 µM was found to be 5.31%.
